Experimental data published in PubChem BioAssay.
Inconclusive results are not listed.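 Rule for the calls, unless noted: active = viability at or below 27.92% in each of two runs, the all-compound median minus 4 SD; inconclusive = no clear call, values can overlap the other calls; inactive = the rest.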

What was measured:
[1] = S. cerevisiae growth inhibition in permissive medium (OD615), pilot counter-assay for S. cerevisiae lifespan shortening project, permissive growth control (AID 705;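 active = growth inhibition above 25% in both replicates, a cutoff set 3 SD above the mean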); settings: OD615, 24 h, at 10 µM, stronger effect = higher value
Outline: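 Test system: Saccharomyces cerevisiae strain carrying genetically modified DeaD replicative-lifespan system; buffer or medium: SC raffinose/galactose permissive medium; dosing: one dose 10 µM, DMSO 0.25% final; times: 24 h exposure, 30 °C; measured by: OD at 615 nm; read-out basis: growth inhibition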

[2] = S. cerevisiae growth inhibition in restrictive medium, OD615, pilot screen, restrictive growth control, yeast lifespan reduction project (AID 706;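 active = growth inhibition above a set limit, 3 SD over mean compound inhibition, in both replicates, cut at about 43% in these data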;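 note: modified DeaD lifespan yeast strain shifted to restrictive glucose medium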); settings: OD615, 48 h, at 10 µM, stronger effect = higher value
Outline: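 material = engineered S. cerevisiae DeaD strain | buffer or medium = glucose-based CSMM-D restrictive medium | dosing = one concentration, 10 µM final, 0.25% DMSO | schedule = 4 h pre-growth plus 48 h compound exposure, 30 °C | detection = OD615 absorbance reading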

[3] = doxorubicin toxicity protection in MRP-1 cells – H69AR cells, CellTiter-Glo, duplicate, MRP-1 activator project, pilot screen (AID 807;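 active = viability increase at or above a cutoff of the median across tested compounds plus 3 SD, cut at about 8.5% in these data, passing the limit was not always enough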;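 note: compound pretreatment 18-22 h then 72 h combined with doxorubicin; 0% = doxorubicin alone and 100% = vehicle without doxorubicin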); settings: H69AR viability with doxorubicin, CellTiter-Glo luminescence; at 10 µM; stronger effect = higher value
[4] = viability of HCT116 without oncogenic beta-catenin – human colon tumor cells, pilot screen (AID 823;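 active = cell viability at or below a set limit in both duplicate runs, the limit being the all-compound median minus 4 SD, cut at about 23% in these data, passing the limit was not always enough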;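 note: 0% = wells killed by 20 µM Hyamine and 100% = untreated DMSO cell wells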); settings: HCT116 beta-catenin knockout viability, CellTiter-Glo, 60 h; at 10 µM; stronger effect = lower value
[5] = viability of PTEN-null HCT116 cells – cell-based, HCT116 clonal line, CellTiter-Glo, pilot screen (AID 824); settings: HCT116 PTEN-deleted viability, 60 h, at 10 µM, stronger effect = lower value;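 note: 0% = 20 µM Hyamine control and 100% = vehicle cell control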
[6] = RAM pathway blockade in budding yeast – dse1pr::URA3 reporter, 5-FOA selection, pilot screen (AID 869;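 active = inhibition over a set limit, the all-compound mean plus 3 SD, in both replicate runs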;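 note: 0% = DMSO wells with no growth and 100% = 10 µM 1-NA-PP1 with full growth; RAM network block rescues cells from 5-FOA so hits raise OD615 growth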); settings: S. cerevisiae dse1pr::URA3 5-FOA growth, OD615, 2 d; at 10 µM; stronger effect = higher value; strain carries analog-sensitive mutant Cbk1 kinase
[7] = RAM signaling pathway blockade in yeast – S. cerevisiae, Pdr1DBD-CYC8 efflux-inhibited sensitized strain, primary screen (AID 1298;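 active = RAM network inhibition above 8.4% in each of two replicates, 3 SD over the compound average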;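 note: 0% = DMSO untreated cells without growth and 100% = 10 µM 1-NA-PP1 full growth; higher means more yeast growth rescued from 5-FOA killing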); settings: S. cerevisiae cbk1-as DSE1-URA3 strain, 5-FOA growth OD615, 2 d; at 50 µM; stronger effect = higher value

COC(=O)C1=C(C)Nc2nc(-c3ccccc3)nn2C1c1ccc(C)o1 (stereo not drawn)
inactive: growth inhibition [1] -4.19% | growth inhibition [2] 12.3% | viability increase [3] -4.23% | viability [4] 78.3% | viability [5] 76.1% | inhibition [6] 2.19% | RAM network inhibition [7] 1.2%

Cc1cc(C)c2c(n1)nn1c(C)c(CCC(=O)NCc3ccco3)c(C)nc21
inactive: growth inhibition [1] 3.4% | growth inhibition [2] 1.73% | viability increase [3] -4.82% | viability [4] 89.8% | viability [5] 94.8% | inhibition [6] 0.545% | RAM network inhibition [7] 2.09%

CCOc1ccccc1Nc1nnc(C)c(=O)[nH]1
inactive: growth inhibition [1] -5.5% | growth inhibition [2] 5.76% | viability increase [3] -0.35% | viability [4] 105% | viability [5] 99.3% | inhibition [6] 0.56% | RAM network inhibition [7] 3.65%

O=c1sc(N2CCN(c3ccccc3F)CC2)nc2ccsc12
inactive: growth inhibition [1] -7.07% | growth inhibition [2] -8.01% | viability increase [3] -1.94% | viability [4] 85.3% | viability [5] 81.9% | inhibition [6] 3.63% | RAM network inhibition [7] 7.46%

O=C(O)c1cc(S(=O)(=O)N2CCCCCC2)c(Cl)cc1Cl
inactive: growth inhibition [1] -2.36% | growth inhibition [2] -0.81% | viability increase [3] -0.57% | viability [4] 90.4% | viability [5] 101% | inhibition [6] 1.18% | RAM network inhibition [7] 6.2%

CCN(Cc1ccccc1)C(=O)Cn1cc2c(n1)CCCC2
inactive: growth inhibition [1] -5.23% | growth inhibition [2] -2.12% | viability increase [3] 1.91% | viability [4] 94% | viability [5] 92.5% | inhibition [6] 2.06% | RAM network inhibition [7] -1.27%

O=C(CCN1C(=O)c2ccccc2C1=O)Nc1ccncc1
inactive: growth inhibition [1] 0.69% | growth inhibition [2] -3.13% | viability increase [3] 3.4% | viability [4] 98.5% | viability [5] 105% | inhibition [6] 1.6% | RAM network inhibition [7] 1.47%

O=c1c(N2CCOCC2)nsnc1N1CCOCC1
inactive: growth inhibition [1] 8.28% | growth inhibition [2] -6.26% | viability increase [3] -1.68% | viability [4] 106% | viability [5] 95.8% | inhibition [6] 0.59% | RAM network inhibition [7] -2%

CCOc1ccc(CC(=O)N2CCN(c3ccc(N4CCOCC4)nn3)CC2)cc1OCC
inactive: growth inhibition [1] -1.33% | growth inhibition [2] 8.3% | viability increase [3] 0.46% | viability [4] 103% | viability [5] 106% | inhibition [6] -0.385% | RAM network inhibition [7] 6.26%

CCNc1nc(C)c2cc(Br)c(=O)n(CC)c2n1
inactive: growth inhibition [1] -2.64% | growth inhibition [2] -8.07% | viability increase [3] -6.29% | viability [4] 66.4% | viability [5] 64.6% | inhibition [6] 0.44% | RAM network inhibition [7] 7.93%

COc1cccc(C2CC(c3ccc(Cl)cc3Cl)n3nc(N)nc3N2)c1 (stereo not drawn)
inactive: growth inhibition [1] -1.58% | growth inhibition [2] 18.6% | viability increase [3] 4.01% | viability [4] 90.8% | viability [5] 90.8% | inhibition [6] 1.79% | RAM network inhibition [7] 8.01%

CCOC1CCCCC1NS(=O)(=O)c1ccc(Cl)cc1 (stereo not drawn)
inactive: growth inhibition [1] -3.5% | growth inhibition [2] 1.71% | viability increase [3] -3.23% | viability [4] 99.3% | viability [5] 91.7% | inhibition [6] 1.5% | RAM network inhibition [7] 2.71%

COc1cc(NS(=O)(=O)c2ccc3c(c2)oc(=O)n3C)cc(OC)c1OC
inactive: growth inhibition [1] -3.74% | growth inhibition [2] 0.425% | viability increase [3] -4.97% | viability [4] 41.9% | viability [5] 35.5% | inhibition [6] -0.355% | RAM network inhibition [7] 2.41%

O=C(OCC(=O)c1cccs1)c1ccc(NC(=O)c2ccco2)cc1
inactive: growth inhibition [1] -6.02% | growth inhibition [2] -19.9% | viability increase [3] -3.62% | viability [4] 96.9% | viability [5] 76.1% | inhibition [6] 0.87% | RAM network inhibition [7] 0.26%

Cc1cc(C)n(/N=C/c2c[nH]c3ccccc23)c(=O)c1
inactive: growth inhibition [1] -12.3% | growth inhibition [2] -5.84% | viability increase [3] -3.53% | viability [4] 100% | viability [5] 102% | inhibition [6] 0.785% | RAM network inhibition [7] 2.38%

CCOC(=O)N1CCN(C(=O)NC23CC4CC(CC(C4)C2)C3)CC1
inactive: growth inhibition [1] -2.78% | growth inhibition [2] -5.79% | viability increase [3] -2.4% | viability [4] 95.7% | viability [5] 92.1% | inhibition [6] 2.83% | RAM network inhibition [7] 3.57%

Nc1nc(SCC(=O)NCCCO)nc2sc3c(c12)CCC3
inactive: growth inhibition [1] -8.84% | growth inhibition [2] -4.31% | viability increase [3] -1.44% | viability [4] 96.1% | viability [5] 94% | inhibition [6] 1.44% | RAM network inhibition [7] 0.31%

O=C(C1CCN(S(=O)(=O)c2cccc3cccnc23)CC1)N1CCn2c1nc1ccccc12
inactive: growth inhibition [1] -1.95% | growth inhibition [2] -3.35% | viability increase [3] -1.86% | viability [4] 87.7% | viability [5] 83.2% | inhibition [6] 2.52% | RAM network inhibition [7] -1.55%

O=C(CC1Oc2ccccc2NC1=O)NC1CCCC1 (stereo not drawn)
inactive: growth inhibition [1] 1.69% | growth inhibition [2] 2.71% | viability increase [3] 0.05% | viability [4] 103% | viability [5] 102% | inhibition [6] 1.33% | RAM network inhibition [7] 0.1%

Cc1ccc(Cl)cc1N1CCN(C(=O)CCC(=O)O)CC1
inactive: growth inhibition [1] -10.9% | growth inhibition [2] -29.2% | viability increase [3] -1.08% | viability [4] 95.6% | viability [5] 91.3% | inhibition [6] 1.51% | RAM network inhibition [7] 2.18%

COc1ccc(OC)c2c1CC(C)(C)NC2=O
inactive: growth inhibition [1] 0.615% | growth inhibition [2] 7.13% | viability increase [3] -0.54% | viability [4] 88.3% | viability [5] 96.9% | inhibition [6] 1.83% | RAM network inhibition [7] 3.75%

O=C(NCc1ccccn1)Nc1cccc(Cl)c1
inactive: growth inhibition [1] -14.7% | growth inhibition [2] -9.4% | viability increase [3] -2.22% | viability [4] 97.7% | viability [5] 94.5% | inhibition [6] 0.095% | RAM network inhibition [7] 2.46%

Cc1cccc(N2CCN(C(=O)C3CCN(S(=O)(=O)c4cccc5cccnc45)CC3)CC2C)c1 (stereo not drawn)
inactive: growth inhibition [1] -1.53% | growth inhibition [2] -4.12% | viability increase [3] -1.38% | viability [4] 69.9% | viability [5] 67.1% | inhibition [6] 2.65% | RAM network inhibition [7] 1.04%

COc1ccc(C(=O)Nc2c(F)c(F)c(F)c(F)c2F)c(OC)c1
inactive: growth inhibition [1] -11% | growth inhibition [2] 3.84% | viability increase [3] -1.15% | viability [4] 100% | viability [5] 102% | inhibition [6] 2.96% | RAM network inhibition [7] 2.45%
